pIC50: −log10 of the molar value.
What was measured:
[1] = Concentration producing half maximal displacement of [3H]NPY specific binding from benextramine sensitive NPY binding sites in rat brain membranes; type: cell membranes
Summary of the method: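 Membranes from male Sprague–Dawley rat brain (250–300 g), 1.2–1.6 mg protein/mL, were incubated with 1.0 nM [3H]NPY and 10–12 concentrations (10⁻³–10⁻⁷ M) of compound. Incubation was in duplicate in Krebs–Ringer bicarbonate with 50 mM phosphate, 0.1% BSA and 0.05% bacitracin (pH 7.4), at 25 °C for 90 min. Nonspecific binding was set with 1 μM NPY. Bound ligand was collected on PEI-treated GF/A filters and counted by scintillation. Runs were done at least in triplicate, and averaged data were fit to a two-site competitive isotherm.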

[2] = Percentage of maximum displacement of 1.0 nM [3H]NPY from rat brain membranes homogenates using 1.0 uM NPY to determine specific binding; type: cell membranes; conditions: Membrane
Summary of the method: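 Rat brain membranes (1.2–1.6 mg protein/mL) were incubated with 1.0 nM [3H]NPY and 10⁻³–10⁻⁷ M compound in duplicate. Buffer was pH 7.4 Krebs–Ringer bicarbonate/phosphate with BSA and bacitracin, at 25 °C for 90 min. Nonspecific binding was defined with 1.0 μM NPY, and results were filtered and counted by scintillation. The value is the maximal percentage of specific [3H]NPY binding displaced, from at least triplicate experiments.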

Rattus norvegicus = organism: Rattus norvegicus; test: Relative potency in displacing 1 nM [3H]NPY from benextramine-sensitive rat brain NPYsites

Compound	pIC50 [1]	maximal displacement of specific binding [2] [%]	Relative potency (Rattus norvegicus)
COc1ccccc1CNCCCCCCNCCSSCCNCCCCCCNCc1ccccc1OC [BENEXTRAMINE]	4.24	65	1
c1ccc2cc(CNCCCCCCNCCSSCCNCCCCCCNCc3ccc4ccccc4c3)ccc2c1	4.50	68	1.8
N=C(N)N(CCCCCCNCC12C[C@H]3C[C@@H](C1)C[C@@H](C2)C3)CCSSCCN(CCCCCCNCC12C[C@H]3C[C@@H](C1)C[C@@H](C2)C3)C(=N)N	4.82	68	3.8
N=C(N)N(CCCCCCNCc1ccc2ccccc2c1)CCCCCCN(CCCCCCNCc1ccc2ccccc2c1)C(=N)N	4.74	72	2.6
N=C(N)N(CCCCCCNCc1ccc2ccccc2c1)CCSSCCN(CCCCCCNCc1ccc2ccccc2c1)C(=N)N	4.83	76	3.9
c1ccc2cc(CNCCCCCCNCCCCCCNCCCCCCNCc3ccc4ccccc4c3)ccc2c1	4.32	75	1

Source: ChEMBL document CHEMBL1127829, “Nonpeptide peptidomimetic antagonists of the neuropeptide Y receptor: benextramine analogs with selectivity for the peripheral Y2 receptor” (J Med Chem, 1994)
